# Assay results taken from ChEMBL document CHEMBL1121802, “Imine analogues of tricyclic antidepressants” (1981).
# Experiments:
# Assay type in all cases: functional
# Mus musculus [1] = experiment: Antidepressant activity by determining the decreased exploratory activity in mice upon oral administration
# Procedure, shortened: (§1)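 Mice given test drug orally; 30 min later challenged with tetrabenazine (methanesulfonate) 32 mg/kg ip in 0.05 M KCl pH 2.0. Scored 1 h after test drug for exploratory activity and ptosis; ptosis antagonism = lid closure <50% in both eyes exactly 2 s after placing mouse facing observer. ED50 calculated by Thompson method.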
# Mus musculus [2] = experiment: The effect on electroshock protection in mice following oral administration
# Procedure, shortened: (§2)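 Observed at 0.5, 2, 5 and 24 h for ataxia (abnormal gait/imprecise movement), pupil diameter (dissecting microscope, 20×, micrometer), excitement (spontaneous running/jumping) and electroshock protection (corneal electrodes at 2 and 5 h). ED50 by Thompson method.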
# Mus musculus [3] = experiment: The effect on excitement was measured in mice following oral administration; procedure, shortened: as §2
# Mus musculus [4] = experiment: The effect on ataxia in mice following oral administration; procedure, shortened: as §2
# Mus musculus [5] = experiment: Effect on pupil dilation was measured in mice upon oral administration; procedure, shortened: as §2
# Mus musculus [6] = experiment: The effect on 24-hour mortality in mice following oral administration
# Mus musculus [7] = experiment: Antidepressant activity by determining the reversal of tetrabenazine-induced ptosis upon oral administration; procedure, shortened: as §1
# Mus musculus [8] = experiment: Compound was tested for antidepressant activity by determining the decreased exploratory activity in mice upon oral administration; 2.6-28; procedure, shortened: as §1
# Mus musculus [9] = experiment: Compound was tested for antidepressant activity by determining the reversal of tetrabenazine-induced ptosis upon oral administration; 48-203; procedure, shortened: as §1
# Mus musculus [10] = experiment: Compound was tested for antidepressant activity by determining the reversal of tetrabenazine-induced ptosis upon oral administration; 2.0-3.1; procedure, shortened: as §1
# Mus musculus [11] = experiment: Compound was tested for antidepressant activity by determining the decreased exploratory activity in mice upon oral administration; 4.2-9.7; procedure, shortened: as §1
# Mus musculus [12] = experiment: Compound was tested for antidepressant activity by determining the reversal of tetrabenazine-induced ptosis upon oral administration; 11-29; procedure, shortened: as §1
# Mus musculus [13] = experiment: compound was tested for antidepressant activity by determining the decreased exploratory activity in mice upon oral administration; […]
# Procedure, shortened: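 Mice got the test drug, then 30 min later tetrabenazine (as methanesulfonate) 32 mg/kg ip, dissolved in 0.20 mL of 0.05 M KCl at pH 2.0. One hour after test drug (30 min after tetrabenazine), animals were scored for exploratory activity and ptosis. Reversal of the tetrabenazine-induced decrease in exploration was the read-out.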
# Mus musculus [14] = experiment: Compound was tested for antidepressant activity by determining the decreased exploratory activity in mice upon oral administration; 8-58; procedure, shortened: as §1
# Mus musculus [15] = experiment: Compound was tested for antidepressant activity by determining the reversal of tetrabenazine-induced ptosis upon oral administration; 6-20; procedure, shortened: as §1
# Mus musculus [16] = experiment: Compound was tested for antidepressant activity by determining the reversal of tetrabenazine-induced ptosis upon oral administration; 0.8-2.6; procedure, shortened: as §1
# Mus musculus [17] = experiment: Compound was tested for antidepressant activity by determining the decreased exploratory activity in mice upon oral administration; 4.1-12; procedure, shortened: as §1
# Mus musculus [18] = experiment: Compound was tested for antidepressant activity by determining the decreased exploratory activity in mice upon oral administration; 1.2-5.5; procedure, shortened: as §1
# Mus musculus [19] = experiment: Compound was tested for antidepressant activity by determining the reversal of tetrabenazine-induced ptosis upon oral administration; 0.3-1.2; procedure, shortened: as §1
# Mus musculus [20] = experiment: Compound was tested for antidepressant activity by determining the decreased exploratory activity in mice upon oral administration; 0.4-1.1; procedure, shortened: as §1
# Mus musculus [21] = experiment: Compound was tested for antidepressant activity by determining the reversal of tetrabenazine-induced ptosis upon oral administration; 0.17-0.37; procedure, shortened: as §1
# Mus musculus [22] = experiment: Compound was tested for antidepressant activity by determining the decreased exploratory activity in mice upon oral administration; procedure, shortened: as §1
Structure (SMILES),ED50 (Mus musculus [1]),ED50 (Mus musculus [2]),ED50 (Mus musculus [3]),ED50 (Mus musculus [4]),ED50 (Mus musculus [5]),ED50 (Mus musculus [6]),ED50 (Mus musculus [7]),further results
CN(C)CCCN=c1c2ccccc2oc2ccccc12,> 125 mg/kg,> 324 mg/kg,> 324 mg/kg,60 mg/kg,> 324 mg/kg,300 mg/kg,> 125 mg/kg,
CNCCN=C1c2ccccc2CCc2ccccc21,,> 324 mg/kg,> 324 mg/kg,36 mg/kg,60 mg/kg,200 mg/kg,< 5 mg/kg,ED50 (Mus musculus [8]): 8.5 mg/kg
CN(C)CCC/N=C1\c2ccccc2CS(=O)(=O)c2ccccc21,> 125 mg/kg,> 324 mg/kg,> 324 mg/kg,200 mg/kg,20 mg/kg,20 mg/kg,> 125 mg/kg,
CN(C)CCC/N=C1\c2ccccc2CSc2ccccc21,81 mg/kg,> 324 mg/kg,> 324 mg/kg,60 mg/kg,60 mg/kg,60 mg/kg,> 81 mg/kg,
CN(C)CCC/N=C1\c2ccccc2COc2ccccc21,> 125 mg/kg,> 324 mg/kg,> 324 mg/kg,20 mg/kg,20 mg/kg,200 mg/kg,,ED50 (Mus musculus [9]): 99 mg/kg
CN(C)CCN=C1c2ccccc2C2C(Cl)C2c2ccccc21 (centres undefined),> 125 mg/kg,> 324 mg/kg,> 324 mg/kg,200 mg/kg,200 mg/kg,> 324 mg/kg,> 125 mg/kg,
CN(C)CCN=c1c2ccccc2ccc2ccccc12,,> 324 mg/kg,7 mg/kg,4 mg/kg,4 mg/kg,36 mg/kg,,ED50 (Mus musculus [10]): 2.5 mg/kg; ED50 (Mus musculus [11]): 6.4 mg/kg
NCCN=C1c2ccccc2CCc2ccccc21,,200 mg/kg,> 324 mg/kg,100 mg/kg,200 mg/kg,200 mg/kg,,ED50 (Mus musculus [12]): 18 mg/kg; ED50 (Mus musculus [13]): 56 mg/kg
CN(C)CCN=c1c2ccccc2sc2ccccc12,,> 324 mg/kg,> 324 mg/kg,60 mg/kg,36 mg/kg,300 mg/kg,,ED50 (Mus musculus [14]): 22 mg/kg; ED50 (Mus musculus [15]): 11 mg/kg
CN(C)CCN=C(c1ccccc1)c1ccccc1,> 81 mg/kg,> 200 mg/kg,> 324 mg/kg,36 mg/kg,> 324 mg/kg,> 324 mg/kg,> 81 mg/kg,
CCN(CC)CCN=C1c2ccccc2C2CC2c2ccccc21 (centres undefined),,100 mg/kg,> 324 mg/kg,36 mg/kg,36 mg/kg,200 mg/kg,,ED50 (Mus musculus [16]): 1.4 mg/kg; ED50 (Mus musculus [17]): 6.9 mg/kg
CNCCN=C1c2ccccc2C2CC2c2ccccc21 (centres undefined),,300 mg/kg,> 324 mg/kg,36 mg/kg,60 mg/kg,300 mg/kg,,ED50 (Mus musculus [18]): 2.6 mg/kg; ED50 (Mus musculus [19]): 0.6 mg/kg
CN(C)CCN=C1c2ccccc2C2CC2c2ccccc21 (centres undefined),,> 324 mg/kg,60 mg/kg,20 mg/kg,20 mg/kg,> 324 mg/kg,,ED50 (Mus musculus [20]): 0.7 mg/kg; ED50 (Mus musculus [21]): 0.25 mg/kg
CCNCCN=C1c2ccccc2CCc2ccccc21,> 125 mg/kg,60 mg/kg,> 324 mg/kg,20 mg/kg,20 mg/kg,36 mg/kg,> 125 mg/kg,
CN(C)CCNC1c2ccccc2CCc2ccccc21,,60 mg/kg,> 324 mg/kg,20 mg/kg,20 mg/kg,200 mg/kg,> 125 mg/kg,ED50 (Mus musculus [22]): > 125 mg/kg
CN(C)CCC=C1c2ccccc2COc2ccccc21 [DOXEPIN],,62 mg/kg,> 324 mg/kg,23 mg/kg,56 mg/kg,232 mg/kg,5.9 mg/kg,ED50 (Mus musculus [22]): 27 mg/kg
CN(C)CCCN1c2ccccc2CCc2ccccc21 [IMIPRAMINE],,209 mg/kg,> 324 mg/kg,62 mg/kg,198 mg/kg,305 mg/kg,0.9 mg/kg,ED50 (Mus musculus [22]): 2.2 mg/kg
